{"source": "paper PMC4415995", "about": "(Advances in Therapy, 2015)", "assay_type_in_all_cases": "in vivo, human", "key": {"[1]": {"test_system": "Japanese patients with T2DM", "assay": "Serum insulin concentrations, 7-day once-daily dosing"}, "[2]": {"test_system": "Japanese patients with T2DM", "assay": "Adverse events, 7-day once-daily dosing", "settings": "for ALT increased / Blood urine present / Constipation / Dermatitis contact / Diarrhea / Headache / Pruritus / γ-GTP increased: N = 8", "how_it_was_run": "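Randomized, single-blind, placebo-controlled, parallel-group study in Japanese T2DM outpatients (HbA1c 6.9–10.5%, FPG ≥126 mg/dL, stable diet 4 weeks, age 20–74 y). Test compound 0.5, 1, 2.5 or 5 mg or placebo was given orally once daily for 7 days before breakfast. Safety set was all dosed patients. AEs were coded in MedDRA 12.1 and graded mild/moderate/severe, with drug relation judged by the investigator. Labs, vital signs, body weight and ECG were also recorded.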"}, "[3]": {"test_system": "Japanese patients with T2DM", "assay": "Sigmoid E max model regression of change in UGE on plasma luseogliflozin AUC"}}, "note": "Marks after values point to notes of the source that are not given here.", "data": [{"smiles": "CCOc1ccc(Cc2cc([C@@H]3S[C@H](CO)[C@@H](O)[C@H](O)[C@H]3O)c(OC)cc2C)cc1", "note": "[Luseogliflozin, (1S)-1,5-anhydro-1-[5-(4-ethoxybenzyl)-2-methoxy-4-methylphenyl]-1-thio-D-glucitol]", "values": [{"measurement": "Serum insulin AUC0–4h (after breakfast)", "setting": "[1]; 0.5 mg OD, Day 1", "value": "95.0 ± 33.9", "unit": "μIU h/mL"}, {"measurement": "Serum insulin AUC0–4h (after breakfast) LS mean difference vs placebo (95% CI)", "setting": "[1]; 0.5 mg OD, Day 1", "value": "−13.8 (−43.1, 15.6) μIU h/mL"}, {"measurement": "Serum insulin AUC0–4h (after breakfast)", "setting": "[1]; 0.5 mg OD, Day 7", "value": "81.4 ± 39.4", "unit": "μIU h/mL"}, {"measurement": "Serum insulin AUC0–4h (after breakfast) LS mean difference vs placebo (95% CI)", "setting": "[1]; 0.5 mg OD, Day 7", "value": "−32.3 (−62.8, −1.82)* μIU h/mL"}, {"measurement": "Serum insulin AUC0–4h (after breakfast)", "setting": "[1]; 1 mg OD, Day 1", "value": "161 ± 67.9", "unit": "μIU h/mL"}, {"measurement": "Serum insulin AUC0–4h (after breakfast) LS mean difference vs placebo (95% CI)", "setting": "[1]; 1 mg OD, Day 1", "value": "−12.1 (−39.4, 15.3) μIU h/mL"}, {"measurement": "Serum insulin AUC0–4h (after breakfast)", "setting": "[1]; 1 mg OD, Day 7", "value": "125 ± 43.4", "unit": "μIU h/mL"}, {"measurement": "Serum insulin AUC0–4h (after breakfast) LS mean difference vs placebo (95% CI)", "setting": "[1]; 1 mg OD, Day 7", "value": "−36.1 (−64.5, −7.72)* μIU h/mL"}, {"measurement": "Serum insulin AUC0–4h (after breakfast)", "setting": "[1]; 2.5 mg OD, Day 1", "value": "101 ± 56.1", "unit": "μIU h/mL"}, {"measurement": "Serum insulin AUC0–4h (after breakfast) LS mean difference vs placebo (95% CI)", "setting": "[1]; 2.5 mg OD, Day 1", "value": "−32.7 (−60.4, −4.93)* μIU h/mL"}, {"measurement": "Serum insulin AUC0–4h (after breakfast)", "setting": "[1]; 2.5 mg OD, Day 7", "value": "75.1 ± 29.4", "unit": "μIU h/mL"}, {"measurement": "Serum insulin AUC0–4h (after breakfast) LS mean difference vs placebo (95% CI)", "setting": "[1]; 2.5 mg OD, Day 7", "value": "−56.7 (−85.4, −27.9)* μIU h/mL"}, {"measurement": "Serum insulin AUC0–4h (after breakfast)", "setting": "[1]; 5 mg OD, Day 1", "value": "190 ± 118", "unit": "μIU h/mL"}, {"measurement": "Serum insulin AUC0–4h (after breakfast) LS mean difference vs placebo (95% CI)", "setting": "[1]; 5 mg OD, Day 1", "value": "−17.0 (−44.8, 10.8) μIU h/mL"}, {"measurement": "Serum insulin AUC0–4h (after breakfast)", "setting": "[1]; 5 mg OD, Day 7", "value": "157 ± 82.5", "unit": "μIU h/mL"}, {"measurement": "Serum insulin AUC0–4h (after breakfast) LS mean difference vs placebo (95% CI)", "setting": "[1]; 5 mg OD, Day 7", "value": "−28.6 (−57.5, 0.198) μIU h/mL"}, {"measurement": "ALT increased", "setting": "[2]; 0.5 mg OD for 7 days", "value": "0 number of subjects"}, {"measurement": "Blood urine present", "setting": "[2]; 0.5 mg OD for 7 days", "value": "0 number of subjects"}, {"measurement": "Constipation", "setting": "[2]; 0.5 mg OD for 7 days", "value": "1 number of subjects"}, {"measurement": "Dermatitis contact", "setting": "[2]; 0.5 mg OD for 7 days", "value": "0 number of subjects"}, {"measurement": "Diarrhea", "setting": "[2]; 0.5 mg OD for 7 days", "value": "1 number of subjects"}, {"measurement": "Headache", "setting": "[2]; 0.5 mg OD for 7 days", "value": "1 number of subjects"}, {"measurement": "Pruritus", "setting": "[2]; 0.5 mg OD for 7 days", "value": "1 number of subjects"}, {"measurement": "γ-GTP increased", "setting": "[2]; 0.5 mg OD for 7 days", "value": "0 number of subjects"}, {"measurement": "ALT increased", "setting": "[2]; 1 mg OD for 7 days", "value": "0 number of subjects"}, {"measurement": "Blood urine present", "setting": "[2]; 1 mg OD for 7 days", "value": "0 number of subjects"}, {"measurement": "Constipation", "setting": "[2]; 1 mg OD for 7 days", "value": "0 number of subjects"}, {"measurement": "Dermatitis contact", "setting": "[2]; 1 mg OD for 7 days", "value": "1 number of subjects"}, {"measurement": "Diarrhea", "setting": "[2]; 1 mg OD for 7 days", "value": "0 number of subjects"}, {"measurement": "Headache", "setting": "[2]; 1 mg OD for 7 days", "value": "0 number of subjects"}, {"measurement": "Pruritus", "setting": "[2]; 1 mg OD for 7 days", "value": "0 number of subjects"}, {"measurement": "γ-GTP increased", "setting": "[2]; 1 mg OD for 7 days", "value": "0 number of subjects"}, {"measurement": "ALT increased", "setting": "[2]; 2.5 mg OD for 7 days", "value": "1 number of subjects"}, {"measurement": "Blood urine present", "setting": "[2]; 2.5 mg OD for 7 days", "value": "0 number of subjects"}, {"measurement": "Constipation", "setting": "[2]; 2.5 mg OD for 7 days", "value": "0 number of subjects"}, {"measurement": "Dermatitis contact", "setting": "[2]; 2.5 mg OD for 7 days", "value": "0 number of subjects"}, {"measurement": "Diarrhea", "setting": "[2]; 2.5 mg OD for 7 days", "value": "0 number of subjects"}, {"measurement": "Headache", "setting": "[2]; 2.5 mg OD for 7 days", "value": "0 number of subjects"}, {"measurement": "Pruritus", "setting": "[2]; 2.5 mg OD for 7 days", "value": "0 number of subjects"}, {"measurement": "γ-GTP increased", "setting": "[2]; 2.5 mg OD for 7 days", "value": "1 number of subjects"}, {"measurement": "ALT increased", "setting": "[2]; 5 mg OD for 7 days", "value": "0 number of subjects"}, {"measurement": "Blood urine present", "setting": "[2]; 5 mg OD for 7 days", "value": "1 number of subjects"}, {"measurement": "Constipation", "setting": "[2]; 5 mg OD for 7 days", "value": "0 number of subjects"}, {"measurement": "Dermatitis contact", "setting": "[2]; 5 mg OD for 7 days", "value": "0 number of subjects"}, {"measurement": "Diarrhea", "setting": "[2]; 5 mg OD for 7 days", "value": "0 number of subjects"}, {"measurement": "Headache", "setting": "[2]; 5 mg OD for 7 days", "value": "1 number of subjects"}, {"measurement": "Pruritus", "setting": "[2]; 5 mg OD for 7 days", "value": "0 number of subjects"}, {"measurement": "γ-GTP increased", "setting": "[2]; 5 mg OD for 7 days", "value": "0 number of subjects"}, {"measurement": "episodes of hypoglycemia", "setting": "[2]; 0.5-5 mg OD for 7 days", "value": "no episodes"}, {"measurement": "serious AEs or AEs leading to discontinuation", "setting": "[2]; 0.5-5 mg OD for 7 days", "value": "no serious AEs"}, {"measurement": "severity of adverse events", "setting": "[2]; 0.5-5 mg OD for 7 days", "value": "mild"}, {"measurement": "urinary tract/genital infection", "setting": "[2]; 0.5-5 mg OD for 7 days", "value": "no episodes"}, {"measurement": "UGE as share of the maximal UGE value estimated using the E max model", "setting": "[3]; 5 mg OD, after 7 days", "value": "approximately 85%"}, {"measurement": "E max (maximum change in UGE), estimate (95% CI)", "setting": "[3]; values on Day 1 and 7", "value": 119, "unit": "g/day"}]}]}
